Tested on: MS2 coat protein
Assay: apparent Kd, MS2 coat protein; higher = weaker binding; RNA-MaP array; FMN 200 µM where present
Outline: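 Stalled E. coli RNA polymerase transcribed each design on Illumina sequencing-chip clusters. The clusters were titrated with SNAP-549-labelled MS2 coat protein, starting at 0.7 or 1.5 nM and doubling up to 3 µM, first without ligand and then with constant ligand, in 100 mM Tris-HCl pH 7.5, 80 mM KCl, 4 mM MgCl2, BSA, DTT, yeast tRNA and Tween-20. Green signal was normalised to red-channel RNA signal and to the control-cluster median Fmax. The apparent Kd is the median of filtered binding-curve fits made for each cluster.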

[1] = designed as: OFF switch for flavin mononucleotide, no ligand
[2] = ligand present: flavin mononucleotide, designed as: OFF switch for flavin mononucleotide
[3] = designed as: ON switch for flavin mononucleotide, no ligand
[4] = ligand present: flavin mononucleotide, designed as: ON switch for flavin mononucleotide

Row | Sequence | apparent Kd [1] | apparent Kd [2] | apparent Kd [3] | apparent Kd [4]
1 | AUUCCUAGUGUUAGGAUAUGCGACGGGUGACCGUUGCAGAAGGAACAUGAGGAUCACCCAUGUUUAAUAAAAUC | 15.6 nM | 80.7 nM | – | –
2 | GCACUUGCGUAGAAGGUACAUUAUAAUUAAUUGUAAGGAUAUACAAACAUGAGGAUCACCCAUGUAAAUGGAAUUUGCAAGUGC | – | – | 6.52 nM | 6.36 nM
3 | AAUGAAACUUAGAAGGCCUACAUGAGGAUCACCCAUGUGGCUUUAAGUGUAGGAGGAUAUGAGGAUGCGGGUAGGAACCCACGC | 6.37 nM | 14.8 nM | – | –
4 | UUUCUUGGGCAAGGAUAUCCUGUGCGGUUACGGCUCGUGUCUGUCACAUGAGGAUCACCCAUGUGGGAGAAGGUGCCUGCGGUC | 6.09 nM | 6.78 nM | – | –
5 | AUGCUAUUAGGAUAUACAUGAGGAUCACCCAUGUCGCUCGAUCGACGGCUAAGACUAUGUAGAAGGGAUUACGU | 95.7 nM | 94.4 nM | – | –
6 | GUCAGCUCGUGAGGAUAUACAACACUGCUUCGGCAGUGUAUUAAGAUCACAUGAGGAUCACCCAUGUAGAAGGCACGACCUGAU | 14.1 nM | 257 nM | – | –
7 | GGGUACAUCGGAGGAUAUCAUGUAGAUACAUGAGGAUCACCCAUGUCGAUGGAGACAUCGGAGAUUGAGAAGGCCGAUGUACCG | – | – | 272 nM | 10.1 nM
8 | UGUUGUAUUACAGGAUAUCUAUUGGUUUUAUUUAGAGAAGGGUAUUCACAUGAGGAUCACCCAUGUAUAUACGAGGAAGUUGUG | – | – | 60.5 nM | 66.9 nM
9 | AUAUUUGUGUAGAAGGUACGUGAUUAGUCAUAGUAAGGAUAUACUGACAUGAGGAUCACCCAUGUAUAAAUAGUUAAAUGUUCU | – | – | 14.4 nM | 8.52 nM
10 | CGCUACAGCCAGAAGGACAUGAGGAUCACCCAUGUAGGAUAUGGGAGACGCAGUCCAGUGUAGAGAAACUACGCUACUGUAGCG | – | – | 504 nM | 216 nM
11 | UGUAACCGAGGAUAUACAUGAGGAUCACCCAUGUAAUGUAGUAUAGUGUGUGUGAGGUGUAGAAGGUGGGAUGU | 93.4 nM | 97.2 nM | – | –
12 | CACGAUGAUGUAGGAUAUAUGCUGGAAUACAGCAUAGAAGGACAUGAGGAUCACCCAUGUAAAGUGCCUCCAAAUAACAUCGUG | 18.5 nM | 44.5 nM | – | –
13 | UUAGUUACGGGAGGAUAUGUCACCCUGGGUCACAUGAGGAUCACCCAUGUGACAGAAGGCCCAAUUAUGGUGCCCAGGGCGCCU | 5.84 nM | 22.8 nM | – | –
14 | GCACUGGAUGUAGGAUAUCAGGACGAUAAGUCCUGAGAAGGACAUGAGGAUCACCCAUGUAAAAUCUCACCAGUGCAUAAUAUA | 13.6 nM | 16.6 nM | – | –
15 | GUCAGCUCGUGAGGAUAUAGAACACUGCUUCGGCAGUGUAUUAAGAUCACAUGAGGAUCACCCAUGUAGAAGGCACGAGCUGAU | 5.12 nM | 9.33 nM | – | –
16 | AGACUGAAGCAAGGAUAUUGUAAGGUUAUUGUACAAGAAGGUGCUGUUUAUGUCUCUUAACAUGAGGAUCACCCAUGUUUUGAA | – | – | 19.7 nM | 19.1 nM
17 | UUGAAUUAAAAGGAUAUGGGAGUCGAUAGACACCCAGAAGGUUUAACAUGAGGAUCACCCAUGUGUCCUAUCAA | 23.1 nM | 31.4 nM | – | –
18 | AGUCGGAGCAGAGGAUAUUACAUGAGGAUCACCCAUGUAAAUGGAAUAAGCUGGAAACAGCAAUGUAAGAAGGCUGCUCCGACA | 67.4 nM | 540 nM | – | –
19 | GUGUACAGAGGAUAUGCACGAGGAGUUACGAAAGUAACUUCACAUGAGGAUCACCCAUGUAGAAGGCUGUACAC | 14.4 nM | 17.8 nM | – | –
20 | GUCAGCUCGUGAGGAUAUACAACACUGCUUCAGCAGUGUAUUAAGAUCACAUGAGGAUCACCCAUGUAGAAGGCACGAGCUGAU | 13.8 nM | 242 nM | – | –
21 | CCGGUUUAUGGAGGAUAUGGAGCCUUAUUGGCUCCAGAAGGCUAAUAACAUGAGGAUCACCCAUGUCGGCGGUCUAAUGACCGA | – | – | 33.1 nM | 20.6 nM
22 | AUGGGACAUGAGGAUCACCCAUGUCCGGUAUAUCGAGGAUAUGGGAUGCUCUUAAUGUAACCAGAAGGCGAUAAAA | – | – | 16.6 nM | 18.9 nM
23 | AAGUCGUUAGGAUAUACAUGGAUAUACAUUUAUGUAGAACUACAUGAGGAUCACCCAUGUAGAAGGAACGAAUA | 38.2 nM | 54 nM | – | –
24 | CCGUAAUAUGGAGGAUAUGGAGCCUUAUUGGCUCCAGAAGGUCAUAAAACAUGAGGAUCACCCAUGUCGGCGGUCAAUAGACCG | – | – | 55.7 nM | 20.5 nM
25 | CUAUUAUGUGUAGGAUAUGCAUAUUAUUAUUAUGCAGAAGGACAUGAGGAUCACCCAUGUAUAUUAUUAUUAUAUAUUAUAUAU | 10.7 nM | 11.6 nM | – | –
26 | UCACGUCACCAAGGAUAUACCCGAAGAUCCAUGGUAGAAGGUGGUGACAUGAGGAUCACCCAUGUCCGCGCGGACAAGUGUGUU | 118 nM | 26.7 nM | – | –
27 | AAUAUGUGAGGAUAUAUCCACCGCGUAGGCUCGCGGUGACAAUAGAAGGUACAUGAGGAUCACCCAUGUAGGGA | 67.7 nM | 36.9 nM | – | –
28 | UUAUUUAUGCAAGGAUAUCAUUAAUUUUUACGUCCUACAUGAGGAUCACCCAUGUUUAGUUUAUUUGAGAAGGUGCAUUGUCUG | – | – | 38.4 nM | 27.6 nM

From the EternaBench riboswitch data
